Numbered stars: 1 amine (or outer) side, 2 acyl side, 3 side chain; on linkers, the order of the positions; unused ones are H or OH. Bridge positions count the residues as written; N and C are the ends. Square brackets hold non-standard residues; d marks the D form. Peptide text beside a SMILES is read from it. * marks the point of attachment. X1 = O=C(CC1(S[*:2])CCCCC1)[*:1]; Agmatine = N=C(N)NCCCCN*
Assays:
[1] = molecular target: Vasopressin V2 receptor (Sus scrofa) (UniProt P32307); test: Inhibition constant for [3H]LVP binding to medullary membranes of pig kidney; assay type: tissue-based
Sequence of Vasopressin V2 receptor (Sus scrofa) (P32307 whole entry): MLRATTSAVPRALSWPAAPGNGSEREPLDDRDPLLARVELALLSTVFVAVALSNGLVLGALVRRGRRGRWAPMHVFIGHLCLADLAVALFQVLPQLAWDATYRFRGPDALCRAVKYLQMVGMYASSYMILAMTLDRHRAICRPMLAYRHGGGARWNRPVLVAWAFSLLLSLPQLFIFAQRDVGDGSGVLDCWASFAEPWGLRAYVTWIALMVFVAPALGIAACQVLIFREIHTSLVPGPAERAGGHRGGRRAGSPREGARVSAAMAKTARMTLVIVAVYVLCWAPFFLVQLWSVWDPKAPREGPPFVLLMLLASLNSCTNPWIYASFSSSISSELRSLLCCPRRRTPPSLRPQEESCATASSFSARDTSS
In short: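 V2 receptor affinity measured on pig renal medullary membranes by competition with tritiated LVP, expressed as Kbind. Each determination averages triplicate tests, and the value averages (n) determinations.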

Vasopressin V2 receptor [2] = molecular target: Vasopressin V2 receptor (Homo sapiens, UniProt P30518); test: Inhibition constant for vasopressin-stimulated adenylate cyclase of medullary membranes of human kidney
Sequence of Vasopressin V2 receptor (Homo sapiens, UniProt P30518) (P30518 whole entry): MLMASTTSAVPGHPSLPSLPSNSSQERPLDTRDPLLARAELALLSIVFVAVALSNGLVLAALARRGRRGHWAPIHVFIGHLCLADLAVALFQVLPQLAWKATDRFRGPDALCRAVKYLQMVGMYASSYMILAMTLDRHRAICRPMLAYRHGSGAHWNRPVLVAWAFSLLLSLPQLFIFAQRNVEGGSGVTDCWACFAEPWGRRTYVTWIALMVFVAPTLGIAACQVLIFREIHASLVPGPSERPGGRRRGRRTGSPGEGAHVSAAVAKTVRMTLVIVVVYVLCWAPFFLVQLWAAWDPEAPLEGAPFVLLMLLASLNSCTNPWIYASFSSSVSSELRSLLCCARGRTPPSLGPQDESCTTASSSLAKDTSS
In short: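 Human renal medullary membrane preparations used. Antagonism measured as inhibition of LVP-stimulated adenylate cyclase, expressed as Ki. Only selected analogues tested. Each determination averages triplicate tests, and the value averages (n) determinations.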

[3] = molecular target: Vasopressin V2 receptor (Rattus norvegicus) (UniProt Q00788); test: Dose required to lower urine osmolality to 300 mOsm/kg in rat
Sequence of Vasopressin V2 receptor (Rattus norvegicus) (Q00788 whole entry): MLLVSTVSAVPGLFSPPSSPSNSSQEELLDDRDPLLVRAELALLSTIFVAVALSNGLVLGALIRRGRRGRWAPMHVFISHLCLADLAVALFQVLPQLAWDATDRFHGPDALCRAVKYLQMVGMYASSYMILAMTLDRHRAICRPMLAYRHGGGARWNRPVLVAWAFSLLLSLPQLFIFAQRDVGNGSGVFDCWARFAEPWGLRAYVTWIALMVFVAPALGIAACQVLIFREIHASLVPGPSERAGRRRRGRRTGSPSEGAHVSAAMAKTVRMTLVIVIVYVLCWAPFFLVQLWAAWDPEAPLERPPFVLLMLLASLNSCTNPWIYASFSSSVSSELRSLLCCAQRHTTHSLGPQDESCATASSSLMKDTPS
In short: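 Male rats deprived of food and water overnight to reach a stable hydropenic state (raised plasma vasopressin, urine osmolality ≈1500 mOsm/kg H2O). Antagonist given at varying doses to groups of four rats. Urine volume and osmolality measured. The value is the dose that brings urine osmolality down to 300 mOsm/kg. Each determination averages four rats, and the reported value averages (n) determinations.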

Vasopressin V2 receptor [4] = molecular target: Vasopressin V2 receptor (Sus scrofa, UniProt P32307); test: Inhibition constant for vasopressin-stimulated adenylate cyclase of medullary membranes of pig kidney
Sequence of Vasopressin V2 receptor (Sus scrofa, UniProt P32307) (P32307 whole entry): as the sequence (P32307 whole entry) above
In short: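 Antagonism measured on pig renal medullary membranes as inhibition of LVP-stimulated adenylate cyclase, expressed as inhibition constant Ki. Each determination averages triplicate tests, and the value averages (n) determinations.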

SMILES | K bind [1] [nM] | Ki (Vasopressin V2 receptor [2]) [nM] | ED300 [3] [µg/kg] | Ki (Vasopressin V2 receptor [4]) [nM]
CCOc1ccc(C[C@H]2NC(=O)CC3(CCCCC3)SSC[C@H](C(=O)N[C@H](CCCCN)C(N)=O)NC(=O)[C@@H](CC(N)=O)NC(=O)[C@H](C(C)C)NC(=O)[C@@H](Cc3ccccc3)NC2=O)cc1 | 26 | 3.3 | 59 | 
CCOc1ccc(C[C@H]2NC(=O)CC3(CCCCC3)SSC[C@@H](C(=O)N3CCC[C@H]3C(=O)NCCCCN=C(N)N)NC(=O)[C@H](CC(N)=O)NC(=O)[C@H](C(C)C)NC(=O)[C@H](Cc3ccccc3)NC2=O)cc1 ([dY](Et)FVNCP-Agmatine; linker N-5 via X1) |  | 3.7 |  | 6

Reference: ChEMBL document CHEMBL1124391, “Structure-activity relationships of novel vasopressin antagonists containing C-terminal diaminoalkanes and (aminoalkyl)guanidines” (J Med Chem, 1989)
